Calls of active or inactive are those of the source. The calls are words filed in the database; no cut-off is given here.
How the values were obtained:
Mus musculus [1] = assay: Anticonvulsant activity in CF1 mouse assessed as protection against maximal electroshock-induced seizures at 30 mg/kg, ip after 4 hrs; assay type: functional, organism-based; parameters: dose 30 mg/kg
Outline: (§1)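 Male CF-1 albino mice (18–25 g), dosed i.p. at 30, 100 or 300 mg/kg in 0.5% methyl cellulose/water or PEG 200 (0.01 ml/g); tested at intervals after dosing; protection = abolition of hind limb tonic extensor component of MES seizure; scored as protected/tested.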

Mus musculus [2] = assay: Anticonvulsant activity in CF1 mouse assessed as protection against 6 Hz electric shock-induced seizures at 100 mg/kg, ip after 1 hr; assay type: functional, organism-based; parameters: dose 100 mg/kg
Outline: (§2)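 Male CF-1 albino mice (18–25 g), compound suspended in 0.5% methyl cellulose/water or PEG 200, given i.p.; four mice per time point (0.25, 0.5, 1.0, 2.0, 4 h) challenged via corneal electrodes at 6 Hz, 32 mA for 3 s, current eliciting psychomotor seizure in 97% of animals; reported as protected/tested.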

Mus musculus [3] = assay: Anticonvulsant activity in CF1 mouse assessed as protection against subcutaneous metrazole-induced seizures at 30 mg/kg, ip after 4 hrs; assay type: functional, organism-based; parameters: dose 30 mg/kg
Mus musculus [4] = assay: Anticonvulsant activity in CF1 mouse assessed as protection against maximal electroshock-induced seizures at 30 mg/kg, ip after 0.5 hrs; assay type: functional, organism-based; parameters: dose 30 mg/kg; outline: as §1
Mus musculus [5] = assay: Anticonvulsant activity in CF1 mouse assessed as protection against subcutaneous metrazole-induced seizures at 300 mg/kg, ip after 4 hrs; assay type: functional, organism-based; parameters: dose 300 mg/kg
Mus musculus [6] = assay: Neurotoxicity in CF1 mouse at 30 mg/kg, ip after 4 hrs by rotarod test; assay type: toxicity, organism-based; parameters: dose 30 mg/kg, route intraperitoneal; conditions: in vivo
Outline: (§3)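 Rotorod neurotoxicity in male CF-1 mice (18–25 g) after i.p. compound in 0.5% methyl cellulose/water or PEG 200 at 30, 100 or 300 mg/kg; reported as number showing toxicity/number tested.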

Mus musculus [7] = assay: Anticonvulsant activity in CF1 mouse assessed as protection against 6 Hz electric shock-induced seizures at 100 mg/kg, ip after 0.25 hrs; assay type: functional, organism-based; parameters: dose 100 mg/kg; outline: as §2
Mus musculus [8] = assay: Neurotoxicity in CF1 mouse at 300 mg/kg, ip after 4 hrs by rotarod test; assay type: toxicity, organism-based; parameters: dose 300 mg/kg, route intraperitoneal; conditions: in vivo; outline: as §3
Mus musculus [9] = assay: Anticonvulsant activity in CF1 mouse assessed as protection against subcutaneous metrazole-induced seizures at 100 mg/kg, ip after 4 hrs; assay type: functional, organism-based; parameters: dose 100 mg/kg
Mus musculus [10] = assay: Anticonvulsant activity in CF1 mouse assessed as protection against subcutaneous metrazole-induced seizures at 300 mg/kg, ip after 0.5 hrs; assay type: functional, organism-based; parameters: dose 300 mg/kg
Mus musculus [11] = assay: Neurotoxicity in CF1 mouse at 100 mg/kg, ip after 0.5 hrs by rotarod test; assay type: toxicity, organism-based; parameters: dose 100 mg/kg, route intraperitoneal; conditions: in vivo; outline: as §3
Mus musculus [12] = assay: Anticonvulsant activity in CF1 mouse assessed as protection against 6 Hz electric shock-induced seizures at 100 mg/kg, ip after 4 hrs; assay type: functional, organism-based; parameters: dose 100 mg/kg; outline: as §2
Mus musculus [13] = assay: Neurotoxicity in CF1 mouse at 100 mg/kg, ip after 4 hrs by rotarod test; assay type: toxicity, organism-based; parameters: dose 100 mg/kg, route intraperitoneal; conditions: in vivo; outline: as §3
Mus musculus [14] = assay: Anticonvulsant activity in CF1 mouse assessed as protection against maximal electroshock-induced seizures at 100 mg/kg, ip after 0.5 hrs; assay type: functional, organism-based; parameters: dose 100 mg/kg; outline: as §1
Mus musculus [15] = assay: Neurotoxicity in CF1 mouse at 300 mg/kg, ip after 0.5 hrs by rotarod test; assay type: toxicity, organism-based; parameters: dose 300 mg/kg, route intraperitoneal; conditions: in vivo; outline: as §3
Mus musculus [16] = assay: Anticonvulsant activity in CF1 mouse assessed as protection against subcutaneous metrazole-induced seizures at 100 mg/kg, ip after 0.5 hrs; assay type: functional, organism-based; parameters: dose 100 mg/kg
Mus musculus [17] = assay: Anticonvulsant activity in CF1 mouse assessed as protection against maximal electroshock-induced seizures at 100 mg/kg, ip after 4 hrs; assay type: functional, organism-based; parameters: dose 100 mg/kg; outline: as §1
Mus musculus [18] = assay: Anticonvulsant activity in CF1 mouse assessed as protection against 6 Hz electric shock-induced seizures at 100 mg/kg, ip after 0.5 hrs; assay type: functional, organism-based; parameters: dose 100 mg/kg; outline: as §2
Mus musculus [19] = assay: Anticonvulsant activity in CF1 mouse assessed as protection against 6 Hz electric shock-induced seizures at 100 mg/kg, ip after 2 hrs; assay type: functional, organism-based; parameters: dose 100 mg/kg; outline: as §2
Mus musculus [20] = assay: Neurotoxicity in CF1 mouse at 30 mg/kg, ip after 0.5 hrs by rotarod test; assay type: toxicity, organism-based; parameters: dose 30 mg/kg, route intraperitoneal; conditions: in vivo; outline: as §3
Mus musculus [21] = assay: Anticonvulsant activity in CF1 mouse assessed as protection against subcutaneous metrazole-induced seizures at 30 mg/kg, ip after 0.5 hrs; assay type: functional, organism-based; parameters: dose 30 mg/kg
Mus musculus [22] = assay: Anticonvulsant activity in CF1 mouse assessed as protection against maximal electroshock-induced seizures at 300 mg/kg, ip after 4 hrs; assay type: functional, organism-based; parameters: dose 300 mg/kg; outline: as §1
Mus musculus [23] = assay: Anticonvulsant activity in CF1 mouse assessed as protection against maximal electroshock-induced seizures at 300 mg/kg, ip after 0.5 hrs; assay type: functional, organism-based; parameters: dose 300 mg/kg; outline: as §1

Row | SMILES | Activity (Mus musculus [1]) | Activity (Mus musculus [2]) | Activity (Mus musculus [3]) | Activity (Mus musculus [4]) | Activity (Mus musculus [5]) | Activity (Mus musculus [6]) | Activity (Mus musculus [7]) | Activity (Mus musculus [8]) | Activity (Mus musculus [9]) | Activity (Mus musculus [10]) | Activity (Mus musculus [11]) | Activity (Mus musculus [12]) | Activity (Mus musculus [13]) | Activity (Mus musculus [14]) | Activity (Mus musculus [15]) | Activity (Mus musculus [17]) | Activity (Mus musculus [18]) | Activity (Mus musculus [20]) | Activity (Mus musculus [21]) | Activity (Mus musculus [23]) | also measured
1 | CCCOc1c(C(=O)N/N=C(\c2ccccc2)c2ccc(Br)s2)sc(C(=O)N/N=C(\c2ccccc2)c2ccc(Br)s2)c1OCCC | inactive | inactive | inactive | inactive | inactive | Non-toxic | inactive | Non-toxic | inactive | inactive | Toxic | inactive | Toxic | inactive | Toxic | inactive | inactive | Non-toxic | inactive | inactive | Activity (Mus musculus [16]): inactive; Activity (Mus musculus [19]): inactive; Activity (Mus musculus [22]): inactive
2 | CCCOc1c(C(=O)NN=C(c2ccccc2)c2ccccc2)sc(C(=O)NN=C(c2ccccc2)c2ccccc2)c1OCCC | inactive | inactive | inactive | inactive | inactive | Non-toxic | inactive | Non-toxic | inactive | inactive |  | inactive | Non-toxic | inactive | Non-toxic | inactive | inactive | Non-toxic | inactive | inactive | Activity (Mus musculus [16]): inactive; Activity (Mus musculus [19]): inactive; Activity (Mus musculus [22]): inactive
3 | CCCOc1c(C(=O)NN=C2CCCCC2)sc(C(=O)NN=C2CCCCC2)c1OCCC | inactive | inactive | inactive | inactive | inactive | Non-toxic | inactive | Non-toxic | inactive | inactive | Non-toxic | inactive | Non-toxic | inactive | Non-toxic | inactive | inactive | Non-toxic | inactive | inactive | Activity (Mus musculus [16]): inactive; Activity (Mus musculus [19]): inactive
4 | CCCOc1c(C(=O)N/N=C\c2cc(OC)c(OC)c(OC)c2)sc(C(=O)N/N=C/c2cc(OC)c(OC)c(OC)c2)c1OCCC | inactive |  | inactive | inactive | inactive | Non-toxic | inactive | Non-toxic | inactive | inactive | Non-toxic | inactive | Non-toxic | inactive | Non-toxic | inactive | inactive | Non-toxic | inactive | inactive | Activity (Mus musculus [22]): inactive
